Columns and labels:
Homo sapiens = species: Homo sapiens; experiment: In vitro inhibition of U-46,619-induced aggregation of unwashed human platelets.; format: functional; settings: for Kb: Homo sapiens, read-out: pA2 (converted)
Summary of the method: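 Citrated (3.2%) human venous blood spun at 200g for 10 min. Platelet-rich plasma aggregated with U46619 with or without several antagonist concentrations.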

Prostacyclin synthase = molecular target: T1, Prostacyclin synthase (Homo sapiens, UniProt Q16647); experiment: In vitro inhibition of Prostaglandin I2 synthase in cultured human endothelial cells
T1 sequence (Q16647 whole entry): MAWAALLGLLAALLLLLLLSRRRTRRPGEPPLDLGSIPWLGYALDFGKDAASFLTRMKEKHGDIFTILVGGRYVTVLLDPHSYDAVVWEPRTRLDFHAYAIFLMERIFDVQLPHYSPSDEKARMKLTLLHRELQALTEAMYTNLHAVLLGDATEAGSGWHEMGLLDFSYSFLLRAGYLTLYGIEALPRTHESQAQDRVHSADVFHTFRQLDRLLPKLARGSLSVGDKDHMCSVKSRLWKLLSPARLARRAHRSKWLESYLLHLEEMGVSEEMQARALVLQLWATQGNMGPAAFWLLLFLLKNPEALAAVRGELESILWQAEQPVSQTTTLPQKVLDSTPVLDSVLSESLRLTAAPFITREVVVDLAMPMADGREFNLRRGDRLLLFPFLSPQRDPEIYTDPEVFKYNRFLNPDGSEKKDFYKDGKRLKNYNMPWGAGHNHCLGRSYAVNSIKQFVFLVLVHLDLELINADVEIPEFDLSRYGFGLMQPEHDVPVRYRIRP

Thromboxane-A synthase = molecular target: T2, Thromboxane-A synthase (Homo sapiens, UniProt P24557); experiment: In vitro Inhibition of thromboxane synthase from human blood platelet microsomes
T2 sequence (P24557 whole entry): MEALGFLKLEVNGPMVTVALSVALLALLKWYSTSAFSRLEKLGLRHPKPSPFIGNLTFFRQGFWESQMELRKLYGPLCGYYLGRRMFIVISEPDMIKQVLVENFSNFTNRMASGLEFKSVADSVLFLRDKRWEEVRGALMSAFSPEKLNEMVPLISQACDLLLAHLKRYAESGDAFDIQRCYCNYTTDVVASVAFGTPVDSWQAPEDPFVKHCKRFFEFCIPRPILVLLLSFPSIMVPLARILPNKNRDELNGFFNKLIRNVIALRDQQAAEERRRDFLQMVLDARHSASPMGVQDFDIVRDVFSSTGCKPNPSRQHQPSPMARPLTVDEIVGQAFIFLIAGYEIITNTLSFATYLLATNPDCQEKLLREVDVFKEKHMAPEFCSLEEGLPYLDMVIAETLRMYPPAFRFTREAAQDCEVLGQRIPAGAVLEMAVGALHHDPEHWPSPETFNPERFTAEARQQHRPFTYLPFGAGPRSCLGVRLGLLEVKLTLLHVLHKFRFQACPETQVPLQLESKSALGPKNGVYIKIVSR
Summary of the method: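 Human blood platelet microsomes incubated with [1-14C]arachidonic acid with or without inhibitor. Conversion to labeled thromboxane B2 quantified radiochromatographically. n = 2.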

Row | IC50 (Prostacyclin synthase) | IC50 (Thromboxane-A synthase) | SMILES | Kb (Homo sapiens) | pA2 (Homo sapiens)
1 | 23000 nM | 37 nM | COc1ccc(OC(C)(C)C2OCC(C/C=C\CCC(=O)O)C(c3cccnc3)O2)c([N+](=O)[O-])c1 (stereo unspecified) | 6.17 nM | –
2 | – | 164 nM | O=C(O)CC/C=C\CC1COC(c2ccco2)OC1c1cccnc1 (stereo unspecified) | 1260 nM | –
3 | – | > 10000 nM | Cc1ccc(OC(C)(C)C2OCC(C/C=C\CCC(=O)O)C(c3cccnc3)O2)c([N+](=O)[O-])c1 (stereo in doubt; 7y) | – | < 5
4 | – | 44 nM | O=C(O)CC/C=C\CC1COC(c2ccc(C(F)(F)F)cc2)OC1c1cccnc1 (stereo unspecified) | 1780 nM | –
5 | – | 71 nM | O=C(O)CC/C=C\CC1COC(c2cccs2)OC1c1cccnc1 (stereo unspecified) | 1000 nM | –
6 | – | 40 nM | CC(C)(Sc1ccccc1)C1OCC(C/C=C\CCC(=O)O)C(c2cccnc2)O1 (stereo unspecified) | 200 nM | –
7 | – | 280 nM | CC(C)(C)c1ccc(OC(C)(C)C2OCC(C/C=C\CCC(=O)O)C(c3cccnc3)O2)cc1 (stereo unspecified) | 1910 nM | –
8 | 8000 nM | 34 nM | CC(C)(Oc1ccc(S(C)(=O)=O)cc1)C1OCC(C/C=C\CCC(=O)O)C(c2cccnc2)O1 (stereo unspecified) | 91.2 nM | –
9 | – | 40 nM | O=C(O)CC/C=C\CC1COC(c2cccc3ccccc23)OC1c1cccnc1 (stereo unspecified) | 631 nM | –
10 | 25000 nM | 360 nM | Cc1ccc(OC(C)(C)C2OCC(C/C=C\CCC(=O)O)C(c3cccnc3)O2)cc1 (stereo unspecified) | 631 nM | –
11 | > 100000 nM | 50 nM | Cc1ccc(C#N)c(OC(C)(C)C2OCC(C/C=C\CCC(=O)O)C(c3cccnc3)O2)c1 (stereo unspecified) | 15.8 nM | –
12 | 14000 nM | 37 nM | CC(C)(Cc1ccccc1C#N)C1OCC(C/C=C\CCC(=O)O)C(c2cccnc2)O1 (stereo unspecified) | 27.5 nM | –
13 | – | 40 nM | COc1ccc(SC(C)(C)C2OCC(C/C=C\CCC(=O)O)C(c3cccnc3)O2)c([N+](=O)[O-])c1 (stereo unspecified) | 158 nM | –
14 | 4000 nM | < 10 nM | CC(=O)c1ccc(OC(C)(C)C2OCC(C/C=C\CCC(=O)O)C(c3cccnc3)O2)c([N+](=O)[O-])c1 (stereo unspecified) | 1.51 nM | –
15 | 7000 nM | < 10 nM | CC(C)(Cc1ccc(F)cc1C#N)C1OCC(C/C=C\CCC(=O)O)C(c2cccnc2)O1 (stereo unspecified) | 2.19 nM | –
16 | 60000 nM | 90 nM | Cc1cccc(C#N)c1OC(C)(C)C1OCC(C/C=C\CCC(=O)O)C(c2cccnc2)O1 (stereo unspecified) | 25.1 nM | –
17 | – | 500 nM | O=C(O)CC/C=C\CC1COC(c2ccsc2)OC1c1cccnc1 (stereo unspecified) | 1580 nM | –
18 | 51000 nM | 60 nM | COc1ccccc1OC(C)(C)C1OCC(C/C=C\CCC(=O)O)C(c2cccnc2)O1 (stereo unspecified) | 224 nM | –
19 | – | 48 nM | O=C(O)CC/C=C\CC1COC(c2ccccc2Cl)OC1c1cccnc1 (stereo unspecified) | 759 nM | –
20 | > 100000 nM | 41 nM | COc1ccc(OC(C)(C)C2OCC(C/C=C\CCC(=O)O)C(c3cccnc3)O2)cc1 (stereo unspecified) | 302 nM | –
21 | 47000 nM | 50 nM | Cc1ccc(OC(C)(C)C2OCC(C/C=C\CCC(=O)O)C(c3cccnc3)O2)c(C#N)c1 (stereo in doubt; 7ac) | – | 8.1
22 | 40000 nM | 26 nM | CC(C)(Oc1cccc(F)c1)C1OCC(C/C=C\CCC(=O)O)C(c2cccnc2)O1 (stereo unspecified) | 126 nM | –
23 | 2000 nM | 45 nM | CC(C)(Cc1ccc(F)cc1)C1OCC(C/C=C\CCC(=O)O)C(c2cccnc2)O1 (stereo unspecified) | 89.1 nM | –
24 | 2500 nM | 42 nM | O=C(O)CC/C=C\CC1COC(c2ccc(Cl)cc2Cl)OC1c1cccnc1 (stereo unspecified) | 891 nM | –
25 | 73000 nM | 66 nM | COC(=O)c1ccccc1OC(C)(C)C1OCC(C/C=C\CCC(=O)O)C(c2cccnc2)O1 (stereo unspecified) | 64.6 nM | –
26 | < 1000 nM | 45 nM | CC(C)(Oc1ccccc1F)C1OCC(C/C=C\CCC(=O)O)C(c2cccnc2)O1 (stereo unspecified) | 166 nM | –
27 | 37000 nM | 15 nM | CC(C)(Oc1ccc(F)cc1C#N)C1OCC(C/C=C\CCC(=O)O)C(c2cccnc2)O1 (stereo unspecified) | 0.708 nM | –

Row | IC50 (Prostacyclin synthase) | IC50 (Thromboxane-A synthase) | SMILES | Kb (Homo sapiens) | pA2 (Homo sapiens)
28 | 2000 nM | 45 nM | CC(C)(Oc1ccccc1S(C)(=O)=O)C1OCC(C/C=C\CCC(=O)O)C(c2cccnc2)O1 (stereo unspecified) | 589 nM | –
29 | 13000 nM | 12 nM | CC(C)(Cc1ccccc1)C1OCC(C/C=C\CCC(=O)O)C(c2cccnc2)O1 (stereo unspecified) | 513 nM | –
30 | 7000 nM | 29 nM | CC(C)(Oc1ccccc1Br)C1OCC(C/C=C\CCC(=O)O)C(c2cccnc2)O1 (stereo unspecified) | 63.1 nM | –
31 | 9000 nM | 42 nM | O=C(O)CC/C=C\CC1COC(c2ccc(Cl)c(Cl)c2)OC1c1cccnc1 (stereo unspecified) | 776 nM | –
32 | 32000 nM | 39 nM | CSc1ccc(OC(C)(C)C2OCC(C/C=C\CCC(=O)O)C(c3cccnc3)O2)cc1 (stereo unspecified) | 372 nM | –
33 | – | 220 nM | O=C(O)CC/C=C\CC1COC(c2cccnc2)OC1c1cccnc1 (stereo unspecified) | 759 nM | –
34 | > 100000 nM | 36 nM | CSc1ccccc1OC(C)(C)C1OCC(C/C=C\CCC(=O)O)C(c2cccnc2)O1 (stereo unspecified) | 89.1 nM | –
35 | – | 30 nM | Cc1ccc(SC(C)(C)C2OCC(C/C=C\CCC(=O)O)C(c3cccnc3)O2)c([N+](=O)[O-])c1 (stereo unspecified) | 158 nM | –
36 | – | 40 nM | CC(C)(C1OCC(C/C=C\CCC(=O)O)C(c2cccnc2)O1)S(=O)(=O)c1ccccc1 (stereo unspecified) | 3160 nM | –
37 | > 100000 nM | 24 nM | N#Cc1ccc(C2OCC(C/C=C\CCC(=O)O)C(c3cccnc3)O2)cc1 (stereo unspecified) | 1290 nM | –
38 | 33000 nM | 27 nM | Cc1ccc(OC(C)(C)C2OCC(C/C=C\CCC(=O)O)C(c3cccnc3)O2)c([N+](=O)[O-])c1 (stereo in doubt; 7w) | – | 8.34
39 | 4000 nM | 46 nM | CC(C)(Oc1ccc(C#N)cc1)C1OCC(C/C=C\CCC(=O)O)C(c2cccnc2)O1 (stereo unspecified) | 129 nM | –
40 | > 100000 nM | – | O=C(O)CCCC/C=C(\c1ccccc1)c1cccnc1 [(E)-ISBOGREL] | – | –
41 | 9000 nM | 20 nM | CC(C)(Oc1ccc(F)cc1[N+](=O)[O-])C1OCC(C/C=C\CCC(=O)O)C(c2cccnc2)O1 (stereo unspecified) | 2.51 nM | –
42 | – | 50 nM | O=C(O)CC/C=C\CC1COC(c2ccc3ccccc3c2)OC1c1cccnc1 (stereo unspecified) | 1780 nM | –
43 | 4000 nM | 22 nM | CC(C)(Oc1ccc(Br)cc1)C1OCC(C/C=C\CCC(=O)O)C(c2cccnc2)O1 (stereo in doubt; 7q) | – | 6.48
44 | 5000 nM | 22 nM | CSc1ccc(OC(C)(C)C2OCC(C/C=C\CCC(=O)O)C(c3cccnc3)O2)c([N+](=O)[O-])c1 (stereo unspecified) | 4.47 nM | –
45 | 13000 nM | 39 nM | O=C(O)CC/C=C\CC1COC(c2ccc([N+](=O)[O-])cc2)OC1c1cccnc1 (stereo unspecified) | 933 nM | –
46 | 75000 nM | 52 nM | CC(C)(Oc1ccccc1)C1OCC(C/C=C\CCC(=O)O)C(c2cccnc2)O1 (stereo unspecified) | 75.9 nM | –
47 | 3000 nM | 45 nM | CC(C)(Oc1ccccc1C#N)C1OCC(C/C=C\CCC(=O)O)C(c2cccnc2)O1 (stereo unspecified) | 13.2 nM | –
48 | – | 40 nM | CC(C)(Sc1ccccc1C#N)C1OCC(C/C=C\CCC(=O)O)C(c2cccnc2)O1 (stereo unspecified) | 316 nM | –
49 | > 100000 nM | 32 nM | CC(C)(Oc1ccccc1O)C1OCC(C/C=C\CCC(=O)O)C(c2cccnc2)O1 (stereo unspecified) | 95.5 nM | –
50 | – | > 100000 nM | O=C(O)CC/C=C\C[C@@H]1CO[C@H](c2ccccc2Cl)O[C@@H]1c1ccccc1O | 6.92 nM | –
51 | < 1000 nM | > 10000 nM | CC(C)(Oc1ccc(Br)cc1)C1OCC(C/C=C\CCC(=O)O)C(c2cccnc2)O1 (stereo in doubt; 7p) | – | 5.61
52 | 3400 nM | 51 nM | CC(C)(Oc1ccc(Br)cc1)C1OCC(C/C=C\CCC(=O)O)C(c2cccnc2)O1 (stereo in doubt; 7b) | – | 6.42
53 | 12000 nM | 25 nM | Cc1ccc(OC(C)(C)C2OCC(C/C=C\CCC(=O)O)C(c3cccnc3)O2)c(C#N)c1 (stereo in doubt; 7af) | 3.98 nM | –
